The source of these data is ChEMBL document CHEMBL1833958, “Anti-AIDS agents 87. New bio-isosteric dicamphanoyl-dihydropyranochromone (DCP) and dicamphanoyl-khellactone (DCK) analogues with potent anti-HIV activity” (Bioorg Med Chem Lett, 2011).

The test system of data set [1] is Human immunodeficiency virus 1. As to the kind of experiment: Antiviral activity against Human immunodeficiency virus 1 NL4-3 infected in human TZM-bl cells assessed as inhibition of viral replication after 48 hrs by luciferase reporter gene assay. In kind it is functional, organism-based. The note with it: Human immunodeficiency virus 1, NL4-3, TZM-bl. An outline of the steps:
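Single-round infection of TZM-bl cells with HIV-1 NL4-3 at 200 TCID50, mixed with test samples at eight four-fold serial dilutions in growth medium. After 48 h, medium is removed and luciferase reagent added. Luminescence is then read. EC50 is the concentration giving 50% reduction in RLU versus virus control wells, after background RLU subtraction.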
For orientation: A reporter such as luciferase makes a cellular process visible.

Data set [2] is described as follows: Cytotoxicity against human TZM-bl cells assessed as inhibition of cell growth. In kind it is cell-based. An outline of the steps: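 Uninfected TZM-bl cells exposed to test samples. CC50 is the concentration inhibiting cell growth by 50%.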
Data set [3] is described as follows: Therapeutic index, ratio of CC50 for human TZM-bl cells to EC50 for HIV1 NL4-3. It is filed as cell-based. As to conditions: read-out: Ratio CC50/EC50. An outline of the steps: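 TI calculated as CC50 (uninfected TZM-bl growth inhibition) divided by EC50 (NL4-3 replication inhibition in TZM-bl luciferase reporter assay).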

As a reminder, the EC50 is the concentration at which the effect is half-maximal. A word on the CC50: it is the concentration giving 50% cytotoxicity.

As for `CCc1cc(=O)c2ccc3c(c2o1)[C@@H](OC(=O)C12CCC(C)(C(=O)O1)C2(C)C)[C@@H](OC(=O)C12CCC(C)(C(=O)O1)C2(C)C)C(C)(C)S3` (stereo partly drawn), the EC50 in data set [1] is 54 nM. Moreover, the CC50 in data set [2] turned out to be 5400 nM. Further, the selectivity ratio in data set [3] stood at 100.
`Cc1cc(=O)oc2c3c(ccc12)SC(C)(C)[C@H](OC(=O)[C@@]12CC[C@@](C)(C(=O)O1)C2(C)C)[C@@H]3OC(=O)[C@@]12CC[C@@](C)(C(=O)O1)C2(C)C`: the EC50 in data set [1] turned out to be 128 nM. The selectivity ratio in data set [3] was greater than 238.
Turning to `Cc1cc(=O)oc2c3c(ccc12)SC(C)(C)[C@@H](OC(=O)[C@@]12CC[C@@](C)(C(=O)O1)C2(C)C)[C@H]3OC(=O)[C@@]12CC[C@@](C)(C(=O)O1)C2(C)C`, in data set [1], the EC50 turned out to be 8590 nM. In addition, the CC50 in data set [2] was greater than 30600 nM. Moreover, in data set [3], the selectivity ratio is greater than 3.6.
Taken in the same sequence, the figures for `CCc1cc(=O)c2ccc3c(c2o1)[C@@H](OC(=O)C12CCC(C)(C(=O)O1)C2(C)C)[C@@H](OC(=O)C12CCC(C)(C(=O)O1)C2(C)C)[C@H](C)O3` (stereo partly drawn) were 30 nM, 4550 nM and 153.
Consider `CCc1cc(=O)c2ccc3c(c2o1)[C@@H](OC(=O)C12CCC(C)(C(=O)O1)C2(C)C)[C@@H](OC(=O)C12CCC(C)(C(=O)O1)C2(C)C)[C@H](C)S3` (stereo partly drawn), for which the EC50 in data set [1] was determined as 38 nM. The CC50 in data set [2] was 1840 nM. In addition, the selectivity ratio in data set [3] amounted to 48.
For the molecule `CCc1cc(=O)c2ccc3c(c2o1)[C@H](OC(=O)C12CCC(C)(C(=O)O1)C2(C)C)[C@H](OC(=O)C12CCC(C)(C(=O)O1)C2(C)C)[C@@H](C)S3` (stereo partly drawn), the EC50 in data set [1] was 184 nM. The CC50 in data set [2] was found to be 3830 nM. For the same molecule, the selectivity ratio in data set [3] turned out to be 20.8.
Take `CCc1cc(=O)c2ccc3c(c2o1)[C@@H](OC(=O)C12CCC(C)(C(=O)O1)C2(C)C)[C@@H](OC(=O)C12CCC(C)(C(=O)O1)C2(C)C)C(C)(C)O3` (stereo partly drawn): the selectivity ratio in data set [3] was 119.
